Rows were chosen to be rich in hits. Some 3.5% of all compounds tested hit in one or more screens of this group.
RGS4 block: human RGS4 inhibition. HEK293 M3R/RGS4 inducible, Fluo-4 calcium flux; active compounds read high; triggered by carbachol at its EC20. B-score at 10 µM. 310,000 tested, 0.45% active;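 active = B-score, a plate-corrected calcium signal, over three deviations above library mean, with baseline fluorescence within five deviations of library mean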;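 note: RGS4 expression induced by doxycycline in cells with stable M3 receptor; B-score is computed from the integrated fluorescence ratio over baseline after carbachol; higher B-score means a larger calcium signal and so more RGS4 inhibition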
Target sequence (P49798 whole entry, looked up): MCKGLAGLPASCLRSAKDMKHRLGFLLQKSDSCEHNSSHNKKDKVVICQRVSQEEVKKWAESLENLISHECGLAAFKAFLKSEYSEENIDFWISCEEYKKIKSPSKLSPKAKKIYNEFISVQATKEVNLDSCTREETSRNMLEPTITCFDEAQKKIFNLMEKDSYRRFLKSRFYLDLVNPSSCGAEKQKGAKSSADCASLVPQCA
MrgX1 allo act: human MrgX1 positive allosteric modulation, primary screen; 310,000 tested, 0.63% active; MrgX1-HEK293, Fluo-4 calcium flux, FDSS; active compounds read high; AID 588675; B-score at 10 µM; Q96LB2;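 active = plate-corrected calcium response at least 3 library SD above typical, normal starting fluorescence, not activating the receptor alone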;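 note: compound read alongside a low EC10 to EC30 dose of BAM8-22 agonist; peak minus trough fluorescence over baseline measured at the second addition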
Target sequence (Q96LB2 whole entry, looked up): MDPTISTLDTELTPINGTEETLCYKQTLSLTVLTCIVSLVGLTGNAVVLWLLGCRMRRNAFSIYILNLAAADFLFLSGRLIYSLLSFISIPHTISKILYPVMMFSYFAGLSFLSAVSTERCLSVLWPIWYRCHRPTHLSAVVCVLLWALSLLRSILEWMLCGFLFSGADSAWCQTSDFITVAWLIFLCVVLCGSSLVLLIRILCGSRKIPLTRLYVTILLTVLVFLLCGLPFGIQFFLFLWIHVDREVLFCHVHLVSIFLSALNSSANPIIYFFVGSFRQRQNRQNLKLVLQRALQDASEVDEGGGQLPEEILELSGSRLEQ
MrgX1 antagonist: human MrgX1 receptor antagonism, primary screen | B-score at 10 µM | MRGX1-HEK293 calcium flux, Fluo-4, BAM8-22 antagonism; active compounds read low | Q96LB2 | 310,000 tested, 1.3% active;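 active = calcium-response B-score plate-corrected more than 3 library SD below zero, starting fluorescence within 5 deviations, no agonist response on first addition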;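 note: peak minus trough fluorescence over baseline after final BAM8-22 challenge near maximal dose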
RGS4 act: RGS4 potentiation or activation. HEK293 M3R/inducible RGS4, carbachol calcium flux Fluo4; active compounds read low. B-score at 10 µM. 310,000 tested, 0.92% active. AID 463111;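 active = B-score of the integrated calcium signal more than 4 SD below the library mean, with starting fluorescence not abnormally high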;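 note: negative B-score means reduced calcium response which marks RGS4 activation or potentiation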
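test system = HEK293 cells with stable M3R and inducible RGS4 | schedule = recording 10 s baseline at 1 Hz, 100 s post-agonist | technique = Fluo4-AM (2 µM) calcium-flux fluorescence, kinetic read | measure = Agonist-evoked peak-minus-minimum fluorescence over baseline, integrated ratio, B score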
MrgX1 agonist: agonists of human MrgX1 receptor; Q96LB2; AID 588627; B-score at 10 µM; 310,000 tested, 0.44% active; MrgX1-HEK293 cells, Fluo-4 calcium fluorescence, agonist mode; active compounds read high;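 active = calcium response B-score plate-corrected fluorescence ratio at least 3 library SD, with starting fluorescence B-score inside 5 SD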
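Material: MrgX1-expressing HEK293 cells / Dosing: compound as first of three additions / Incubation: overnight seeding, then 1 h dark dye loading / Signal: Fluo-4 NW calcium fluorescence / Evaluation: B-scored fluorescence response ratio / Benchmarks: positive and negative control wells on each plate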
* marks the source's active call; other numbers are inactive results; i = inactive; · = not tested or not shown.

SMILES	RGS4 block	MrgX1 allo act	MrgX1 antagonist	RGS4 act	MrgX1 agonist
CN1C(=O)S/C(=C/c2cccnc2)C1=O	i	i	i	i	i
COC(=O)c1cccc(C(=O)N2CCC(CO)(CCc3ccccc3)CC2)c1	i	i	i	i	i
CC1CCC(C(C)C)C(OC(=O)CSc2nnc(N)s2)C1 (stereo unspecified)	i	i	i	i	i
Cc1ccc2cc(C=O)c(Cl)nc2c1	i	7.3*	i	i	i
CCN(CC)S(=O)(=O)c1ccc(N2CCN(S(=O)(=O)c3ccccc3)CC2)nc1	i	·	·	i	·
CCN(CC)CCN1c2ccccc2Sc2ccccc21	i	i	i	-7.1*	i
CC(C)=CCc1cc([C@@H]2CC(=O)c3ccc(O)c(CC=C(C)C)c3O2)ccc1O	i	i	i	i	i
O=C1CC(c2ccccc2)Sc2nc3ccccc3n21 (stereo unspecified)	i	i	i	i	i
CC1CCN(C(=O)c2ccc3c(c2NCCO)C(=O)c2ccccc2C3=O)CC1	i	9.9*	i	i	i
COc1cc(/C=C2\SC(=S)NC2=O)ccc1OS(=O)(=O)c1ccccc1	i	i	-6.1*	i	i
CCn1ccnc1CNC(=O)c1ccc2oc(CCCc3ccccc3)nc2c1	i	i	i	i	i
COc1cccc(-c2nn(Cc3ccccc3)cc2CO)c1	i	i	i	i	i
O=C(NCCCn1ccnc1)C1c2ccccc2Oc2ccccc21	i	i	i	-7.4*	i
CN(C)CC/C=C1/c2ccc(F)cc2Sc2ccc(Cl)cc21	i	i	i	-7.8*	i
COc1ccccc1NS(=O)(=O)c1cc(C(=O)NCC(c2ccc(F)cc2)N2CCOCC2)ccc1C (stereo unspecified)	i	i	i	i	i
CC(C)[C@H](NC(=O)[C@H](CCCN=C(N)N)NC(=O)NC(Cc1ccccc1)C(=O)O)C(=O)NC(C=O)CCCN=C(N)N (stereo partly specified)	i	i	i	i	46*
COC(=O)c1ccccc1NC(=O)CN1CCN(C23CC4CC(CC(C4)C2)C3)CC1	i	i	i	-8*	i
Cc1c2ccccc2nc2c(F)c(N(C)C)c(F)c(F)c12	i	i	-8.1*	i	i
CCSCc1nnc(SCC(=O)Nc2nccs2)n1CC	i	i	i	i	i
Cc1ccc2cc(CN(CCc3ccccc3)C(=S)NCCCN(C)C)c(=O)[nH]c2c1	i	6.6*	i	i	i
COCCNC(=O)c1cccc(OC2CCN(Cc3ccccc3OCCO)CC2)c1	i	i	i	i	i
NCCCC[C@H]1CNC(=S)N1CCc1cccc(F)c1	i	i	i	i	i
COC(=O)CNC(=O)Cn1nc(C)c([N+](=O)[O-])c1C	i	12*	i	i	i
O=C(NCCCO)c1nnc(Cc2c(F)cccc2Cl)o1	i	i	i	i	i
C[n+]1c2n(c3ccccc31)N=C(c1ccc(-c3ccccc3)cc1)CS2	i	i	-6.5*	i	i
SMILES	RGS4 block	MrgX1 allo act	MrgX1 antagonist	RGS4 act	MrgX1 agonist
Cc1cccc(NC2=C(NC(=O)c3ccccc3)C(=O)c3ccccc3C2=O)c1	i	10*	i	i	i
CCc1nn(CC(=O)NCCc2ccc(OC)cc2OC)c(=O)c2cc3occc3n12	i	i	i	i	i
CC(=O)N1CCN(c2ccc(NC(=O)c3ccc([N+](=O)[O-])cc3Cl)cc2)CC1	i	i	i	i	i
CCN(CC)CCOC(=O)c1ccc(NC(=O)c2ccc(Cl)c(S(=O)(=O)N3CCCCCC3)c2)cc1	i	i	-6.8*	i	i
Cc1nonc1NC(=O)CSc1nc(C23CC4CC(CC(C4)C2)C3)nc2ccccc12	i	i	i	i	i
COc1ccc([N+](=O)[O-])cc1NC(=O)c1ccccc1N(C)S(C)(=O)=O	i	7*	i	i	i
CCOC(=O)Cc1csc(NC(=O)c2sc3nc4ccc(CC)cc4cc3c2N)n1	i	i	i	i	i
C=CCc1ccc(OCCCCCN2CCOCC2)c(OC)c1	i	i	i	-7.5*	i
Cc1c(NC(=O)C2(c3ccccc3)CCOCC2)c(=O)n(-c2ccccc2)n1C	i	6.7*	i	i	i
c1ccc2c(c1)[nH]c1c(N3CCCC3)ncnc12	i	i	i	i	i
CCCCCc1ccc(OCCCC[n+]2ccc(C)cc2)c(CCCCC)c1	i	i	i	i	i
O=C(NCCc1ccc(F)cc1)C(=O)NCC1CCCN1S(=O)(=O)c1cccs1 (stereo unspecified)	i	i	i	-7.2*	i
C=CCN1C(=O)N/C(=C/c2ccc(N3CCOCC3)o2)C1=O	i	i	-5.1*	i	i
O=S(=O)(NCc1csc(-c2cccs2)n1)c1ccc(Cl)cc1	i	i	i	i	i
C=CCOc1cccc(C(=O)/C=C2/C(=O)Nc3ccccc32)c1	5.8*	i	i	i	i
CC[n+]1ccccc1/C=C1\Sc2ccc(C)cc2N1C	i	i	-8.4*	i	i
CC(OC(=O)c1cccc(S(=O)(=O)N2CCCCCC2)c1)C(=O)Nc1ccc(S(N)(=O)=O)cc1 (stereo unspecified)	i	i	i	i	i
CC(C)CC(=O)Nc1cccc(NC(=O)CC(C)C)n1	i	i	i	i	i
CC1=NN(c2ccc(Br)cc2)C(=O)/C1=C/c1ccc(-c2ccccc2C(=O)O)o1	i	9.3*	i	i	i
NC(=O)N/N=C/c1ccccc1OCC(=O)NCc1ccccc1	i	i	-4.8*	i	i
Cc1sc(NC(=O)c2ccc(F)cc2)c(CN2CCCCCC2)c1C	i	i	i	i	i
Cc1cc(N/N=C/c2c(O)ccc3ccccc23)nc(-c2ccccc2O)n1	i	i	i	-8*	i
COc1ccccc1N(CC(=O)NCc1ccc(F)cc1)C(=O)CCC(=O)Nc1nccs1	i	i	i	i	i
Cc1nnc(N2C(=O)C(O)=C(C(=O)c3ccco3)C2c2ccc(C(C)(C)C)cc2)s1 (stereo unspecified)	i	i	i	i	27*

Screening results from PubChem BioAssay.
